Among the data in ChEMBL document CHEMBL1212900, “Falcipain inhibitors: optimization studies of the 2-pyrimidinecarbonitrile lead series” (J Med Chem, 2010) are IC50 values, retold here.

Experiment [1] in a line: Inhibition of Plasmodium falciparum falcipain-3 expressed in Escherichia coli. The essentials: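 Refolded recombinant enzyme from E. coli, 2 nM, in 100 mM sodium acetate pH 5.5 with 500 μM CHAPS and 10 mM DTT, DMSO up to 1%. H-D-Val-Leu-Arg-AFC at 150 μM final. Reaction started by enzyme addition; fluorescence monitored 1 h at room temperature. IC50 derived from percent activity plotted against inhibitor concentration.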

Experiment [2] can be described thus: Inhibition of Plasmodium falciparum falcipain-2 expressed in Escherichia coli. The essentials: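 Recombinant E. coli-expressed, refolded enzyme at 0.25 nM in 100 mM sodium acetate pH 5.5, 500 μM CHAPS, 10 mM DTT, DMSO ≤1%. Substrate H-D-Val-Leu-Arg-AFC at 30 μM final. Inhibitor dilutions mixed with substrate, enzyme added last; fluorescence followed 1 h at room temperature. IC50 from percent activity versus concentration.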

As usually defined, the IC50 is the concentration at which inhibition is half-maximal. Lower therefore signals greater potency. Consider `CC(C)CN(NC(=O)Cc1ccc(F)cc1)c1nc(C#N)ncc1Br`, for which the IC50 in experiment [1] turned out to be 4 nM; in experiment [2] it was 3 nM.

`CC(C)CN(NC(=O)OC(C)(C)C)c1nc(C#N)ncc1F`: the IC50 in experiment [1] worked out at 583 nM; in experiment [2] it was 24 nM. Take `CC(C)(C)OC(=O)NN(CC1CCC1)c1nc(C#N)ncc1Br`: the IC50 in experiment [1] is 62 nM; in experiment [2], 3 nM.

On to `COc1ccc2oc(C(=O)NN(CC(C)C)c3nc(C#N)ncc3Br)cc2c1`, for which the values for the IC50 in experiment [1] and in experiment [2] were 1240 nM and 183 nM, respectively. Regarding `Cc1nc(-c2ccc3c(c2)CCO3)sc1C(=O)NN(CC(C)C)c1nc(C#N)ncc1Cl`, the IC50 in experiment [1] stood at 950 nM; in experiment [2], 3 nM. In the same order, the values of `CC(C)CN(NC(=O)c1ccc(C(=O)c2ccccc2)cc1)c1nc(C#N)ncc1Br` are 115 nM and 3 nM. `CC(C)CN(NC(=O)c1cc(-c2ccccc2)no1)c1nc(C#N)ncc1Cl`: the figures for the IC50 in experiment [1] and in experiment [2] were 120 nM and 2 nM, respectively. For the compound `CC(C)(C)OC(=O)NN(c1nc(C#N)ncc1Br)C1CCOCC1`, the IC50 in experiment [1] was 28 nM; in experiment [2] it was 2 nM. Turning to `COCc1cnc(C#N)nc1N(CC(C)C)NC(=O)OC(C)(C)C`, the IC50 is over 10000 nM in experiment [1] and 8400 nM in experiment [2]. For `CC(C)CN(NC(=O)OC(C)(C)C)c1ncc(C#N)c(Cl)n1`, the figures for the IC50 in experiment [1] and in experiment [2] were 990 nM and 64 nM, respectively. On to `CC(C)CN(NC(=O)c1ccc(-c2ccc(Cl)cc2)o1)c1nc(C#N)ncc1Br`, for which the IC50 in experiment [1] was 351 nM; in experiment [2], 20 nM. For the compound `Cc1c(C(=O)NN(CC(C)C)c2nc(C#N)ncc2Br)noc1-c1ccccc1`, the results for the IC50 in experiment [1] and in experiment [2] were 71 nM and 20 nM, respectively.

As to `CC(C)(C)OC(=O)NN(Cc1ccccc1)c1nc(C#N)ncc1Br`, the IC50 came out at 347 nM in experiment [1] and 17 nM in experiment [2]. In the same order, the values of `Cc1cc(C)c(CC(=O)NN(CC(C)C)c2nc(C#N)ncc2Br)c(C)c1` are 21 nM and 1 nM. In the same order, the values of `CC(C)CN(NC(=O)c1cnoc1-c1ccccc1)c1nc(C#N)ncc1Cl` are 128 nM and 8 nM.

With `CC(C)CN(NC(=O)c1cc(-c2ccccc2)ncn1)c1nc(C#N)ncc1Cl`, the results for the IC50 in experiment [1] and in experiment [2] were 30 nM and 1 nM, respectively.

On to `CC1CCC(N(NC(=O)OC(C)(C)C)c2nc(C#N)ncc2Br)C1` (stereo not drawn), for which the results for the IC50 in experiment [1] and in experiment [2] were 53 nM and 3 nM, respectively.

`CC(C)CN(NC(=O)c1csc(-c2ccccc2)n1)c1nc(C#N)ncc1Cl`: the IC50 is 54 nM in experiment [1] and 1.5 nM in experiment [2]. For `CC(C)CN(NC(=O)c1cccc2c1-c1ccccc1C2=O)c1nc(C#N)ncc1Br`, the IC50 in experiment [1] came out at 67 nM; in experiment [2] it was 2 nM. In the same order, the values of `CC(C)(C)OC(=O)NN(CC1CCCC1)c1nc(C#N)ncc1Br` are 10 nM and 1 nM.

Take `COc1cccc2cc(C(=O)NN(CC(C)C)c3nc(C#N)ncc3Br)oc12`: the IC50 in experiment [1] turned out to be 399 nM; in experiment [2], 46 nM. Regarding `CC(C)CN(NC(=O)c1ccc2sccc2c1)c1nc(C#N)ncc1Br`, the IC50 in experiment [1] turned out to be 154 nM; in experiment [2] it was 1 nM. `CC(C)CN(NC(=O)c1c[nH]c(-c2ccccc2)n1)c1nc(C#N)ncc1Br`: the values for the IC50 in experiment [1] and in experiment [2] were 146 nM and 4 nM, respectively. Take `CC(C)CN(NC(=O)c1ccnn1-c1ccccc1)c1nc(C#N)ncc1Cl`: the values for the IC50 in experiment [1] and in experiment [2] were 63 nM and 7 nM, respectively.

For the compound `CC(C)CN(NC(=O)Cc1c(Cl)cccc1Cl)c1nc(C#N)ncc1Br`, the results for the IC50 in experiment [1] and in experiment [2] were 66 nM and 1 nM, respectively. In the same order, the values of `CC(C)(C)OC(=O)NN(CC1CCCCC1)c1nc(C#N)ncc1Br` are 146 nM and 24 nM. On to `CC(C)CN(NC(=O)OC(C)(C)C)c1nc(C#N)ncc1C#Cc1ccc(C(F)(F)F)cc1`, for which the 50% inhibitory concentration (IC50) in experiment [1] worked out at 5330 nM; in experiment [2], 102 nM. On to `Cc1c(C(=O)NN(CC(C)C)c2nc(C#N)ncc2Br)oc2cccnc12`, for which the IC50 was found to be 73 nM in experiment [1] and 2 nM in experiment [2].

For `CC(C)CN(NC(=O)c1ccc(-n2cncn2)cc1)c1nc(C#N)ncc1Br`, the IC50 stood at 52 nM in experiment [1] and 3 nM in experiment [2]. Consider `CC(C)CN(NC(=O)c1ccc2ccccc2n1)c1nc(C#N)ncc1Cl`, for which the IC50 worked out at 254 nM in experiment [1] and 6 nM in experiment [2]. Turning to `CC(C)(C)OC(=O)NN(CC1CC=CCC1)c1nc(C#N)ncc1Br` (stereo not drawn), the figures for the IC50 in experiment [1] and in experiment [2] were 41 nM and 2 nM, respectively. In the same order, the values of `CC(C)CN(NC(=O)C(N)c1ccccc1)c1nc(C#N)ncc1Br` (stereo not drawn) are 34 nM and 7 nM. With `CC(C)CN(NC(=O)c1cccc(Oc2ccccc2)c1)c1nc(C#N)ncc1Br`, the IC50 in experiment [1] turned out to be 116 nM; in experiment [2], 4 nM.

`CC(C)CN(NC(=O)OC(C)(C)C)c1nc(C#N)ncc1NCc1ccccc1`: the results for the 50% inhibitory concentration (IC50) in experiment [1] and in experiment [2] were 2070 nM and 616 nM, respectively. As for `CC(C)(C)OC(=O)NN(c1nc(C#N)ncc1Br)C1CCC1`, the IC50 in experiment [1] was 297 nM; in experiment [2], 13 nM.

Consider `Cc1nc(-c2ccccc2)sc1C(=O)NN(CC(C)C)c1nc(C#N)ncc1Br`, for which the IC50 worked out at 999 nM in experiment [1] and 406 nM in experiment [2].

`CC(C)CN(NC(=O)c1cnc2ccccc2c1)c1nc(C#N)ncc1Cl`: the IC50 in experiment [1] is 126 nM; in experiment [2] it was 1 nM. In the case of `Cc1nc(-c2ccccc2)ncc1C(=O)NN(CC(C)C)c1nc(C#N)ncc1Br`, the IC50 in experiment [1] came out at 165 nM; in experiment [2], 2 nM. Regarding `CC(C)CN(NC(=O)OC(C)(C)C)c1cccc(C#N)n1`, the IC50 in experiment [1] is over 10000 nM; in experiment [2] it was 609 nM. Consider `COc1ccc(-c2cc(C(=O)NN(CC(C)C)c3nc(C#N)ncc3Br)no2)cc1`, for which the results for the IC50 in experiment [1] and in experiment [2] were 692 nM and 4 nM, respectively. In the same order, the values of `CC(C)CN(NC(=O)c1cc2cc(OCc3ccccc3)ccc2[nH]1)c1nc(C#N)ncc1Br` are 4650 nM and 103 nM.

Regarding `CC(C)(C)OC(=O)NN(CC1CC=CC1)c1nc(C#N)ncc1Br`, the IC50 in experiment [1] amounted to 35 nM; in experiment [2], 2 nM. In the same order, the values of `CC(C)CN(NC(=O)c1cnc(-c2ccc3c(c2)CCO3)s1)c1nc(C#N)ncc1Cl` are 198 nM and 2 nM. With `Cc1nn(-c2ccccc2)nc1C(=O)NN(CC(C)C)c1nc(C#N)ncc1Br`, the IC50 in experiment [1] amounted to 1100 nM; in experiment [2], 676 nM. Regarding `CC(C)CN(NC(=O)OC(C)(C)C)c1nccc(C#N)n1`, the IC50 in experiment [1] was found to be 3570 nM; in experiment [2], 196 nM. For `CC(C)CN(NC(=O)OC(C)(C)C)c1nc(Cl)ncc1[N+](=O)[O-]`, the IC50 in experiment [1] and in experiment [2] was over 25000 nM in each case. Turning to `CC(C)CN(NC(=O)c1ccc(-c2ccccc2)cc1)c1nc(C#N)ncc1Br`, the results for the IC50 in experiment [1] and in experiment [2] were 1460 nM and 28 nM, respectively. As to `Cc1ccc2[nH]c(C(=O)NN(CC(C)C)c3nc(C#N)ncc3Br)cc2c1`, the IC50 in experiment [1] came to 1530 nM; in experiment [2], 33 nM.

For `CC(C)CN(NC(=O)c1onc2ccccc12)c1nc(C#N)ncc1Br`, the IC50 was over 10000 nM in experiment [1] and 604 nM in experiment [2]. In the same order, the values of `CC(C)CN(NC(=O)c1ccc(-c2ccccc2)s1)c1nc(C#N)ncc1Br` are 549 nM and 6 nM.

`Cc1nc2cc(C(=O)NN(CC(C)C)c3nc(C#N)ncc3Br)ccc2[nH]1`: the IC50 in experiment [1] amounted to 27 nM; in experiment [2], 0.2 nM. In the same order, the values of `CC(C)CN(NC(=O)c1ccc(-c2ccccc2)o1)c1nc(C#N)ncc1Br` are 39 nM and 1 nM. In the case of `CC(C)CN(NC(=O)c1cccc2c1Cc1ccccc1-2)c1nc(C#N)ncc1Br`, the IC50 in experiment [1] worked out at 329 nM; in experiment [2], 4 nM. For `CC(C)CN(NC(=O)c1cc(-c2ccccc2)cs1)c1nc(C#N)ncc1Br`, the IC50 in experiment [1] is 374 nM; in experiment [2], 3 nM. In the same order, the values of `CC(C)(C)OC(=O)NN(CCC1C=CCC1)c1nc(C#N)ncc1Br` (stereo not drawn) are 311 nM and 12 nM.

On to `CC(C)CN(NC(=O)C1(c2ccc(Cl)cc2)CCC1)c1nc(C#N)ncc1Br`, for which the values for the IC50 in experiment [1] and in experiment [2] were 216 nM and 12 nM, respectively.

Consider `CC(C)CN(NC(=O)c1ccc2nccnc2c1)c1nc(C#N)ncc1Br`, for which the IC50 in experiment [1] was 1440 nM; in experiment [2] it was 66 nM. Regarding `CC(C)CN(NC(=O)C(C)(C)c1ccccc1)c1nc(C#N)ncc1Br`, the results for the IC50 in experiment [1] and in experiment [2] were 60 nM and 18 nM, respectively.

As for `CC(C)(C)OC(=O)NN(c1nc(C#N)ncc1Br)C1CCCC1`, the figures for the IC50 in experiment [1] and in experiment [2] were 56 nM and 9 nM, respectively.

For `CC(C)(C)OC(=O)NN(CC1CCCO1)c1nc(C#N)ncc1Br` (stereo not drawn), the IC50 in experiment [1] was 112 nM; in experiment [2], 14 nM. Take `CC(C)CN(NC(=O)OC(C)(C)C)c1nc(C#N)ncc1Br`: the IC50 stood at 92 nM in experiment [1] and 3 nM in experiment [2]. With `Cc1cnc(C#N)nc1N(CC(C)C)NC(=O)OC(C)(C)C`, the results for the IC50 in experiment [1] and in experiment [2] were 1150 nM and 40 nM, respectively. Take `CC(C)CN(NC(=O)c1ccc2[nH]nnc2c1)c1nc(C#N)ncc1Br`: the values for the IC50 in experiment [1] and in experiment [2] were 40 nM and 0.2 nM, respectively. For the compound `Cc1ccc2sc(C(=O)NN(CC(C)C)c3nc(C#N)ncc3Br)cc2c1`, the results for the IC50 in experiment [1] and in experiment [2] were 748 nM and 6 nM, respectively. `Cc1nc(-c2ccc(C(F)(F)F)cc2)sc1C(=O)NN(CC(C)C)c1nc(C#N)ncc1Cl`: the IC50 in experiment [1] was found to be 1540 nM; in experiment [2] it was 12 nM. For `CC(C)(C)OC(=O)NN(c1nc(C#N)ncc1Br)C1CCCCC1`, the IC50 in experiment [1] came out at 8 nM; in experiment [2], 1 nM. The compound `CC(C)CN(NC(=O)OC(C)(C)C)c1nc(Cl)ncc1C#N` returned an IC50 in experiment [2] of 4530 nM.
